Screening results as filed in PubChem BioAssay.
In the library only some 2.4% were active in any assay of this set; here they are far more common.
RanGTP-Imp inh – inhibitors of RanGTP-importin-beta interaction, primary screen, biochemical, FRET, CFP-Ran, YFP-importin-beta, homogeneous. actives 1.1% (n = 300,000). inhibition, % (test concentration not listed). cell-free CFP-Ran/YFP-importin-beta FRET ratio. Ran GTPase (GTP-bound) - importin-beta complex;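 active = more than half of the replicate wells show a fall in the fluorescence ratio signal beyond about 16%, limit read from the data, passing the limit was not always enough; inconclusive = exactly half of the replicate wells pass the set limit; inactive = fewer than half of replicates pass the limit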;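 also: 0% = DMSO wells and 100% = Ran loaded with GDP instead of GTP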
MEX-5 binding – MEX-5 zinc finger RNA-binding disruptors – biochemical, C. elegans, fluorescence polarization, MLPCN library, primary screen. Zinc finger protein mex-5 (Caenorhabditis elegans), Q9XUB2. MEX-5/FITC-TCR2 RNA binding; active compounds read low. actives 0.38% (n = 300,000). activity score (negative = inhibition of binding), % at 10 µM. AID 1832, 2009;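 active = inhibition past about -25% in most replicates, and total fluorescence under double the plate's negative control median, limit read from the data; inconclusive = replicates evenly split on the limit, or fluorescence at least double controls; inactive = too little inhibition in most replicates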;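 also: 0% = DMSO and -100% = 5 µM competing unlabeled TCR2 RNA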
Target sequence (Q9XUB2 whole entry, looked up): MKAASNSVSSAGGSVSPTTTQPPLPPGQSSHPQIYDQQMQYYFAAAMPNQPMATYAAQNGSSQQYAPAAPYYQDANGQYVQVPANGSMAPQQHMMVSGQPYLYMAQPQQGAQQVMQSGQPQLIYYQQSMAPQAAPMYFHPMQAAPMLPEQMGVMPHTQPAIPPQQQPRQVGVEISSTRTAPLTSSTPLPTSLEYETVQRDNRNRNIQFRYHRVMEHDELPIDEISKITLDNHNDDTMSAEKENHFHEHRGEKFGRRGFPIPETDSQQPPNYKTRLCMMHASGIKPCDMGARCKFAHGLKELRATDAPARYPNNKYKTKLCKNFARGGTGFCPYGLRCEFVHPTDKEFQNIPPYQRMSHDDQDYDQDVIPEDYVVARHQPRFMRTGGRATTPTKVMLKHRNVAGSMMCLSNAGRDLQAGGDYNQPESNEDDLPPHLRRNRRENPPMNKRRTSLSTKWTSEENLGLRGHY
EBV gp42 inh – Epstein-Barr virus gp42 inhibitors, primary screen, biochemical, uHTS, fluorescence polarization | Fluorescence polarization binding assay, mP read-out | inhibition, % (tested at 21.74 µM) | actives 0.42% (n = 220,000) | AID 1085, 2008; in the data active = inhibition above about 50%
Target sequence (Q1HVG2 whole entry, looked up): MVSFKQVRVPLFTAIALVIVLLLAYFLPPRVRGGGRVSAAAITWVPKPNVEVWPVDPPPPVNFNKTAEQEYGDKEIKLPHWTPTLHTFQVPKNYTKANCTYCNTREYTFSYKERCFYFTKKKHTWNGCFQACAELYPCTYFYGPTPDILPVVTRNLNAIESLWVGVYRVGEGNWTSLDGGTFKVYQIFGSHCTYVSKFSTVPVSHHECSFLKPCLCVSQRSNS
Runt-SMMHC FRET – inhibitors of RUNX1 Runt–CBFb-SMMHC binding, primary screen, biochemical, FRET, Cerulean-Runt, Venus-CBFb-SMMHC, uHTS | Runt-related transcription factor 1 (Homo sapiens) + Core-binding factor subunit beta … | Cerulean-Runt/Venus-CBFb-SMMHC FRET ratio 530/480, 1 h | inhibition, % at 20 µM | actives 0.74% (n = 220,000);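 active = mean inhibition across duplicate retests at 20 µM reaching about 50%, limit read from the data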;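 also: 0% = DMSO wells and 100% = wells with excess untagged CBFb-SMMHC; inhibitors lower the FRET ratio by blocking Runt binding to CBFb-SMMHC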
Runt-CBFb FRET – inhibitors of RUNX1 Runt–CBFb binding, primary screen, biochemical, FRET, Cerulean-Runt, Venus-CBFb, uHTS; actives 0.46% (n = 220,000); Cerulean-Runt/Venus-CBFb FRET ratio 530/480, 1 h; inhibition, % at 20 µM; Runt-related transcription factor 1 (Homo sapiens) + Core-binding factor subunit beta …;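 active = inhibition over about 50% at 20 µM in the single-dose screen, limit read from the data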;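 also: 0% = DMSO wells and 100% = excess unlabeled CBFb competitor control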
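System: Cerulean-labeled Runt domain protein | Quantity: 100 nM of each labeled protein | Schedule: 1 h compound exposure, room temperature | Detection: Fluorescence energy transfer, 422 nm excitation, 530/480 nm emission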
LANA-H2B inh – blockers of LANA interaction with H2A/H2B – biochemical, FP readout, HTS, primary screen | cell-free LANA-H2A/H2B peptide, fluorescence polarization | inhibition, % (test concentration not listed) | actives 0.6% (n = 320,000) | AID 2629, 2010; in the data active = inhibition mostly above about 10%, no sharp cut-off; inactive = mostly below about 6.7%
YIC counter – YIC intramolecular FRET probe signal interference, dose response, counter-screen for RanGTP-importin-beta inhibitor project, biochemical, fluorescence FRET; Purified YIC probe, intramolecular FRET ratio YFP/CFP; IC50, µM; actives 40% (n = 1,000); shares compounds with RanGTP-Imp inh;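 active = fitted half-maximal inhibitory concentration no more than tenfold above the top dose tested; inconclusive = flat fit with 30 to 70% activity, or poor fit; inactive = half-maximal concentration beyond tenfold above the top dose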
* hit, by the source's call; ? = inconclusive; nt = not tested or not shown.

SMILES	RanGTP-Imp inh	MEX-5 binding	EBV gp42 inh	Runt-SMMHC FRET	Runt-CBFb FRET	LANA-H2B inh	YIC counter
COc1ccc(CCNCC(=O)Nc2ccc(C)c(S(=O)(=O)N(C)C)c2)cc1OC	0.7	-0.7	-8.1	-2.7	0.0	0.0	nt
Cc1ccc(/C=C2\Oc3cc(OC(=O)N4CCOCC4)ccc3C2=O)cc1	2.4	0.9	-1.4	4.3	1.8	-0.3	nt
NC(=O)Nc1ccc(C(=O)OCC(=O)Nc2ccc(Cl)cn2)cc1	-0.9	-0.1	-9.1	-3.5	-2.1	-1.5	nt
CCc1cc(=O)oc2cc(C)cc(OC(C)C(=O)NCc3cccnc3)c12 (configuration not stated)	-0.2	-0.9	nt	nt	nt	4.6	nt
COc1ccc(Cn2c(O)c(C=Nc3ccc(OC)cc3)c3ccccc3c2=O)cc1	29.0*	-5.9	3.6	-24.9	-165.7	-0.7	>26
CC(Sc1nc(N)cc(N)n1)C(=O)Nc1ccc(N2CCOCC2)cc1 (configuration not stated)	nt	nt	nt	nt	nt	6.2	nt
COc1ccc(NC(=O)CN(C)CC(=O)Nc2cccc(S(=O)(=O)N(C)c3ccccc3)c2)cc1	-2.3	-0.3	-8.6	-3.0	-4.3	3.0	nt
O=C(COC(=O)CC1CC2CCC1C2)NC(=O)NCc1ccco1 (configuration not stated)	1.0	-1.6	0.3	2.1	0.5	-4.7	nt
COc1ccc(NC(=S)Nc2cccc(C(F)(F)F)c2)c(C)c1	7.2	-4.5	-0.7	2.0	0.1	-2.7	nt
COc1ccc(NC(=O)CCC(=O)c2ccc(Cl)cc2)cn1	nt	nt	nt	nt	nt	-4.4	nt
O=C1c2cccc3cc([N+](=O)[O-])cc(c23)C(=O)N1CCN1CCCC1	-3.5	-7.1	4.0	-0.2	-2.0	nt	nt
CN1CCN(c2ccc([N+](=O)[O-])cc2NC(=O)c2cccs2)CC1	1.3	0.6	nt	nt	nt	-0.2	nt
Cc1ccc(S(=O)(=O)NCCc2cn3nc(C)c(C)nc3n2)cc1C	20.3*	1.8	nt	nt	nt	-0.5	25.5*
COc1ccccc1CNC(=O)CCC(=O)n1ncc2cc(C)ccc21	6.4	3.1	nt	nt	nt	-2.9	nt
O=C(Nc1ccnc(-c2ccncc2)n1)c1ccc(Cl)cc1	23.0*	-1.9	-12.3	-7.3	2.2	5.7	>50
COCCNC(=O)/C(C#N)=C/c1c(N2CCN(c3ccc(OC)cc3)CC2)nc2c(C)cccn2c1=O	18.7*	-0.4	nt	nt	nt	-4.7	46.5*
COc1ccc(C)cc1N(CC(=O)NCCN1CCOCC1)S(=O)(=O)c1ccccc1	-3.1	-0.8	nt	nt	nt	-1.3	nt
Clc1cccc(-c2ccc(C=Nc3ccc(N4CCOCC4)cc3)o2)c1Cl	23.2*	0.0	-7.3	-1.5	7.0	nt	>50
COc1ccc(C(CNC(=O)c2cc(F)c(F)c(F)c2F)N2CCOCC2)cc1 (configuration not stated)	18.9*	-2.6	-3.0	0.7	-0.1	-1.4	>50
NC(=O)CN(Cc1ccccc1)S(=O)(=O)c1ccc2c(c1)OCCO2	18.9*	1.0	nt	nt	nt	5.8	>50
C/C(=N\NC(=O)c1c(C)nc2ccccn12)c1ccc(O)cc1O	20.7*	-0.8	nt	nt	nt	-1.1	47.5*
C=CCC(C(=O)Oc1c(C(C)(C)C)cc(C)cc1C(C)(C)C)c1ccccc1 (configuration not stated)	nt	nt	nt	nt	nt	3.7	nt
O=C(Nc1ccc(S(=O)(=O)Nc2ncccn2)cc1)C1CC(=O)N(c2ccc(Cl)cc2)C1 (configuration not stated)	-3.8	0.4	nt	nt	nt	3.4	nt
O=C(c1cccc(C(F)(F)F)c1)C1CCCN(C(=O)CCCN2CCCC2=O)C1 (configuration not stated)	-2.4	-3.6	-17.7	-0.9	-2.1	0.5	nt
Cc1cc(C)c2c(c1)/C(=c1/sc3n(c1=O)CN(c1ccccc1)CN=3)C(=O)N2	53.6*	0.7	-6.9	-0.4	-2.3	-2.6	>50
SMILES	RanGTP-Imp inh	MEX-5 binding	EBV gp42 inh	Runt-SMMHC FRET	Runt-CBFb FRET	LANA-H2B inh	YIC counter
CCSc1nc(=S)n(Cc2ccccc2)c(C)c1C(C)=O	0.9	0.7	-4.0	1.1	-2.5	-1.0	nt
CC(=O)Nc1ccc(Oc2cncc(Cl)c2)nc1	0.2	-0.5	-14.1	-0.2	1.4	4.6	nt
Cc1cccc(NC(=O)c2cc(S(=O)(=O)N(C)c3ccc(F)cc3)ccc2Cl)n1	20.1*	-1.3	nt	nt	nt	7.7	>50
Cc1cc(Nc2ccccc2)nn1C(=O)c1ccccc1	17.8*	-3.9	-4.2	-5.6	-1.5	-2.0	>50
Cn1c(=O)oc2cc(S(=O)(=O)NCCC(=O)N3CC=C(c4ccccc4)CC3)ccc21	17.6*	0.1	-6.8	-3.1	-1.4	-4.3	>50
COc1cc(/C=C(\C#N)C(=O)Nc2cccc3ncccc23)cc(OC)c1OC	36.3*	-0.7	-13.9	53.7	41.9	2.7	>50
Cc1c(C=O)cnn1CCC(=O)O	22.7*	-0.1	nt	nt	nt	-2.0	>50
O=C(c1cc2c(=O)n3ccccc3nc2s1)N1CCN(Cc2ccccc2)CC1	21.3*	2.2	nt	nt	nt	-2.3	>50
COc1cc2cccc(OC)c(=O)c2c(OC)c1OC	?	-0.7	-1.9	-1.9	1.5	-3.3	nt
Cc1ncc([N+](=O)[O-])n1CCO	5.0	0.1	0.3	5.8	-2.5	-17.0	nt
CCN(CC)S(=O)(=O)c1ccc(NC(=O)c2ccc(Sc3nncn3C)c([N+](=O)[O-])c2)cc1	23.3*	-2.7	-2.0	1.6	-3.5	2.5	>50
COc1cc(-c2cc(C(=O)Nc3c(Cl)cc(Cl)cc3Cl)c3ccccc3n2)cc(OC)c1OC	?	0.2	-9.5	-5.9	-2.5	-1.0	nt
CC(=O)Nc1ccc(N(C(=O)c2ccco2)C(C(=O)NC2CCCC2)c2cccs2)cc1 (configuration not stated)	-1.8	-1.7	-3.4	-2.9	0.2	3.3	nt
CCOC(=O)c1sc(NC(=O)CSc2nc(C)cc(C)n2)c(C#N)c1C	20.6*	-2.1	-15.4	0.8	-3.8	-1.7	>50
CCCCn1c(N)c(S(=O)(=O)c2ccc(C)cc2)c2nc3ccccc3nc21	3.2	2.4	-4.0	16.2	3.1	-4.0	nt
